Test results: ChEMBL document CHEMBL4190223, “Natural Products Discovered in a High-Throughput Screen Identified as Inhibitors of RGS17 and as Cytostatic and Cytotoxic Agents for Lung and Prostate Cancer Cell Lines” (J Nat Prod, 2017)
Active and inactive are the calls of the source. The rule behind the calls is not given here.

Experiments:
[1] = tested on: HEK293; experiment: Inhibition of Galphao interaction with GFP-fused RGS17 (unknown origin) deltaN mutant expressed in HEK293 cells assessed as increase in RGS17 deltaN mutant localization at cytoplasm at 100 uM up to 30 mins by confocal microscopic analysis; assay type: cell-based; settings: Homo sapiens
How it was run: (§1)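 HEK293T cells plated at 25 000 per well on poly-D-lysine glass and kept overnight at 37 °C, 5% CO2. Next day cotransfected with hGαo (pcDNA3.1) and GFP-RGS17 N (Lipofectamine 2000). After 24 h, cells moved to serum-free, phenol-red-free DMEM and given compound (final 0.07–0.8% DMSO). Live confocal imaging; ImageJ cross-sectional intensity analysis, each T=final image normalised to the T=0 maximum.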

[2] = tested on: HEK293; experiment: Induction of morphological changes in HEK293 cells assessed as cell shrinkage at 100 uM measured over 30 mins; assay type: cell-based; settings: human, hek293, 0.5 h
[3] = tested on: HEK293; experiment: Inhibition of Galphao interaction with GFP-fused RGS17 (unknown origin) deltaN mutant expressed in HEK293 cells assessed as disruption of RGS17 localization at cell membranes at 100 uM up to 30 mins by confocal microscopic analysis; assay type: cell-based; settings: Homo sapiens; how it was run: as §1
[4] = species: Homo sapiens; experiment: Growth inhibition of human TEM4-18 cells after 1 hr by sulforhodamine B assay; assay type: functional
[5] = Solubility of the compound in aqueous buffer solution; assay type: physicochemical
[6] = tested on: RWPE-1; experiment: Growth inhibition of human RWPE1 cells at 31.6 to 56.2 uM after 1 hr by sulforhodamine B assay; assay type: cell-based; settings: rwpe-1, 1 h
[7] = target: T1, Regulator of G-protein signaling 17 (Homo sapiens) (UniProt Q9UGC6); experiment: Inhibition of RGS17 (unknown origin)-mediated CREB phosphorylation
T1 sequence (whole entry): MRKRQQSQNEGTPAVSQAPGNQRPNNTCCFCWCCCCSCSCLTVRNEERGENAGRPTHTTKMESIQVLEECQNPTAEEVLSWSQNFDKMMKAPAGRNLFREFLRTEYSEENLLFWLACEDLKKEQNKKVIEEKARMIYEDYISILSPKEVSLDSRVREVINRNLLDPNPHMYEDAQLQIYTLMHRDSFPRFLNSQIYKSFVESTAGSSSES

[8] = target: T1, Regulator of G-protein signaling 17 (Homo sapiens); experiment: Binding affinity to RGS17 (unknown origin) assessed as covalent adduct formation at 100 uM after 72 hrs by ESI-MS analysis
How it was run: (§2)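 RGS17 N (1ZV4 construct, 20 μM) in 25 mM HEPES, 100 mM NaCl, 5% DMSO, pH 8, incubated with or without 100 μM compound at 4 °C for 72 h. Then dialysed twice against 25 mM NH4HCO3 at 4 °C for 24 h to strip noncovalent ligand, followed by ESI-TOF mass analysis for adducted species.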

[9] = tested on: HEK293; experiment: Inhibition of Galphao interaction with GFP-fused RGS17 (unknown origin) deltaN mutant expressed in HEK293 cells assessed as increase in RGS17 deltaN mutant localization at cytoplasm at 10 uM up to 5 mins by confocal microscopic analysis; assay type: cell-based; settings: Homo sapiens
How it was run: (§3)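 HEK293T cells plated at 25 000/well on poly-D-lysine glass-bottom wells and co-transfected (Lipofectamine 2000) with hGαo and N-terminal GFP-fused RGS17 ΔN. After 24 h, switched to serum-free, phenol-red-free DMEM and compound added (0.07–0.8% DMSO final). Imaged by confocal microscopy; cross-sectional fluorescence profiles at T=0 and T=final, each pair normalised to the highest T=0 intensity.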

[10] = tested on: HEK293; experiment: Inhibition of Galphao interaction with GFP-fused RGS17 (unknown origin) deltaN mutant expressed in HEK293 cells assessed as increase in RGS17 deltaN mutant localization at cytoplasm at 10 uM up to 20 mins by confocal microscopic analysis; assay type: cell-based; settings: Homo sapiens; how it was run: as §3
[11] = target: Regulator of G-protein signaling 17 (Homo sapiens, UniProt Q9UGC6, C117A); experiment: Inhibition of RGS17 (unknown origin) C117A mutant interaction with biotinylated Galphao after 30 mins in presence of AMF and GDP by AlphaScreen assay
Regulator of G-protein signaling 17 (Homo sapiens, UniProt Q9UGC6, C117A), sequence (Q9UGC6 whole entry C117A): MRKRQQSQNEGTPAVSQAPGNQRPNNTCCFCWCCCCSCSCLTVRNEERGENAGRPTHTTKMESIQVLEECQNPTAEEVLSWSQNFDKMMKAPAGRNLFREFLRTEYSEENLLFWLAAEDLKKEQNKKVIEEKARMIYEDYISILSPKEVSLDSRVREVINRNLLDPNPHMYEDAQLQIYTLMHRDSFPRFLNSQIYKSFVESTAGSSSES
How it was run: (§4)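 AlphaScreen assay: RGS17 (WT or C117A) on anti-GST beads, 10 nM final, preincubated 30 min with compound (half-log series, 100 μM to 1 nM final). Gαo-biotin on streptavidin beads then added with AMF and GDP, 10 nM final. Negative controls lacked AMF. Data n = 3, run at least in duplicate.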

[12] = tested on: HEK293; experiment: Inhibition of Galpha0 interaction with GFP-fused RGS17 (unknown origin) deltaN mutant expressed in HEK293 cells assessed as increase in RGS17 deltaN mutant localization at cytoplasm at 100 uM up to 5 mins by confocal microscopic analysis; assay type: cell-based; settings: Homo sapiens; how it was run: as §3
[13] = target: T1, Regulator of G-protein signaling 17 (Homo sapiens); experiment: Binding affinity to RGS17 (unknown origin) assessed as molecular weight of covalent adduct at 100 uM after 72 hrs by ESI-MS analysis (reference value: 16232 Da); how it was run: as §2
[14] = tested on: HEK293; experiment: Induction of morphological changes in HEK293 cells assessed as cell shrinkage at 100 uM; assay type: cell-based; settings: human, hek293, 100 µM
[15] = target: T2, Regulator of G-protein signaling 17 (Homo sapiens, UniProt Q9UGC6); experiment: (§5) Inhibition of wild type GST-tagged RGS17 (unknown origin) interaction with biotinylated Galphao after 30 mins in presence of AMF and GDP by AlphaScreen assay; how it was run: as §4
T2 sequence (Q9UGC6 whole entry): T1 sequence (whole entry)

[16] = target: T1, Regulator of G-protein signaling 17 (Homo sapiens); experiment: as §5; how it was run: as §4
[17] = tested on: PC-3; experiment: Growth inhibition of E-cadherin expressing human PC3 cells after 1 hr by sulforhodamine B assay; assay type: functional, cell-based
[18] = target: T1, Regulator of G-protein signaling 17 (Homo sapiens); experiment: Binding affinity to RGS17 (unknown origin) assessed as change in chemical shift perturbations by NMR spectroscopic analysis
[19] = tested on: A549; experiment: Growth inhibition of human A549 cells measured every 2 hrs over 6 days by live cell imaging based method; assay type: functional
How it was run: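 A549 cells harvested by trypsin, plated at 1000 cells/well in 24-well plates, left overnight to attach, then treated in triplicate with compound or matched DMSO (≤0.2% final). Confluence imaged live every 2 h over 6 days. Change in confluence relative to DMSO plotted against concentration. IC50 taken from a linear regression of each curve at 0.5 relative growth.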

[20] = tested on: HEK293; experiment: Induction of morphological changes in HEK293 cells assessed as plasma membrane blebbing at 100 uM; assay type: cell-based; settings: human, hek293, 100 µM
[21] = target: T1, Regulator of G-protein signaling 17 (Homo sapiens); experiment: Binding affinity to RGS17 (unknown origin) assessed as change in melting temperature by differential scanning fluorimetry
[22] = tested on: PC-3; experiment: Growth inhibition of E-cadherin expressing human PC3 cells transfected with RGS17 at 31.6 to 56.2 uM after 1 hr by sulforhodamine B assay; assay type: functional, cell-based
[23] = Thiol reactivity of the compound assessed as cysteine adduct formation at 100 uM after 4 hrs in presence of N-Acetylcysteine by Ellman's method; assay type: physicochemical
How it was run: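 Ellman assay: N-acetylcysteine (100 μM) incubated with compound (100 μM, 1:1) for 4 h at 37 °C. DTNB (1 mM) then added and absorbance read at 412 nm against N-acetylcysteine alone; N-ethylmaleimide as thiol-reactive control; n = 3.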

[24] = target: Guanine nucleotide-binding protein G(o) subunit alpha (Homo sapiens) (UniProt P09471); experiment: Binding affinity to Galphao (unknown origin) assessed as change in melting temperature by differential scanning fluorimetry
Guanine nucleotide-binding protein G(o) subunit alpha (Homo sapiens), sequence (P09471 2-354 limits assumed): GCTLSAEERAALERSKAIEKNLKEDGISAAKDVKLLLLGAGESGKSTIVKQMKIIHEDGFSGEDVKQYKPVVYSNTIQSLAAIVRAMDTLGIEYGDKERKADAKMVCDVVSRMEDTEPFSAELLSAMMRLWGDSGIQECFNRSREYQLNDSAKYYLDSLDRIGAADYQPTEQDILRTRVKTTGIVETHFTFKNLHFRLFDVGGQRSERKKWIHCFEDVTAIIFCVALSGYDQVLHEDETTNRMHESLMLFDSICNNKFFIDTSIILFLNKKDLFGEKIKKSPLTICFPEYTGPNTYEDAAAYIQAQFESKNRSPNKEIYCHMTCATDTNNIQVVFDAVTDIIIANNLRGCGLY

[25] = target: T2, Regulator of G-protein signaling 17; experiment: Inhibition of RGS17 (unknown origin) GAP activity in presence of GTP by malachite green dye based assay
[26] = tested on: A549; experiment: Growth inhibition of human A549 cells up to 1 uM measured every 2 hrs over 6 days by live cell imaging based method; assay type: functional
How it was run: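 A549 cells trypsinised, counted and seeded at 1000 per well in 24-well plates, then allowed to attach overnight. Treated in triplicate up to 1 μM compound (≤0.2% DMSO, matched DMSO control). Confluence imaged every 2 h for 6 days by live-cell imaging. Confluence change relative to DMSO plotted against concentration; IC50 from linear regression at 0.5 relative growth.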

[27] = tested on: HEK293; experiment: Inhibition of Galphao interaction with GFP-fused RGS17 (unknown origin) deltaN mutant expressed in HEK293 cells assessed as increase in RGS17 deltaN mutant localization at cytoplasm at 100 uM up to 20 mins by confocal microscopic analysis; assay type: cell-based; settings: Homo sapiens; how it was run: as §1
[28] = tested on: HEK293; experiment: Inhibition of Galphao interaction with GFP-fused RGS17 (unknown origin) deltaN mutant expressed in HEK293 cells assessed as increase in RGS17 deltaN mutant localization at cytoplasm at 10 uM up to 30 mins by confocal microscopic analysis; assay type: cell-based; settings: Homo sapiens; how it was run: as §1
[29] = target: T1, Regulator of G-protein signaling 17 (Homo sapiens); experiment: Inhibition of Galphao interaction with GFP-fused full length RGS17 (unknown origin) expressed in HEK293 cells assessed as disruption of RGS17 localization at cell membranes at 100 uM after 10 mins by confocal microscopic analysis; assay type: cell-based
How it was run: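 HEK293T cells co-transfected with hGαo and N-terminal GFP-fused full-length RGS17, then treated with 100 μM compound in serum-free, phenol-red-free DMEM. RGS17 membrane localisation followed by confocal imaging at 0 and 10 min.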

| Structure (SMILES) | growth inhibition (GI) [4] | growth inhibition (GI) [6] | inhibition [7] | Activity [8] | inhibition [9] | IC50 [11] [µM] | inhibition [12] | Activity [13] [Da] | Activity [14] | IC50 [15] [µM] | inhibition [16] | growth inhibition (GI) [17] | Activity [18] | IC50 [19] [µM] | Activity [20] | Activity [21] | growth inhibition (GI) [22] | Activity [23] | IC50 [25] [µM] | inhibition [28] | further results |
| --- | --- | --- | --- | --- | --- | --- | --- | --- | --- | --- | --- | --- | --- | --- | --- | --- | --- | --- | --- | --- | --- |
| Cc1ccc(-n2sc(=O)n(Cc3ccc(F)cc3)c2=O)cc1 |  |  |  |  |  |  |  |  |  |  |  |  |  |  |  |  |  |  |  |  | inhibition [1]: inactive; Activity [2]: Toxic; inhibition [3]: inactive |
| CC1=C(O)C(=O)C=C2C1=CC=C1[C@@]2(C)CC[C@@]2(C)[C@@H]3C[C@](C)(C(=O)O)CC[C@]3(C)CC[C@]12C [CELASTROL] | Dose-dependent effect | Toxic | inactive | Active | Active | > 100 | Active | 16200 | Non-Toxic | 10.5 | Dose-dependent effect | Dose-dependent effect | inactive | 0.69 | Non-Toxic | inactive | inactive | Not Active |  |  | solubility [5]: Insoluble; inhibition [10]: Active |
| CC(C)=CCC[C@]1(C)C=Cc2c(O)c3c(c(CC=C(C)C)c2O1)O[C@]12C(=C[C@@H]4C[C@H]1C(C)(C)O[C@@]2(C/C=C(/C)C(=O)O)C4=O)C3=O [GAMBOGIC ACID] |  |  |  |  |  |  |  |  |  |  |  |  |  |  |  |  |  |  | 10 |  | Activity [24]: Active |
| O=c1c(-c2cc(O)c(O)c(O)c2)coc2cc(O)c(O)c(O)c12 [IRIGENOL] |  |  |  | inactive |  | 81.8 |  | 16200 | Non-Toxic | 47.2 | Dose-dependent effect |  | inactive |  | Non-Toxic | inactive |  | Active | 35 | Active | growth inhibition (GI) [26]: inactive; inhibition [27]: Active |
| C[n+]1cc2c3c(ccc2c2ccc4cc5c(cc4c21)OCO5)OCO3 [SANGUINARIUM] | Dose-dependent effect | Toxic | inactive | inactive | Active | > 100 | Active | 16200 | Non-Toxic | 72.8 | Dose-dependent effect | Dose-dependent effect | inactive | 0.61 | Non-Toxic | inactive | inactive | Active | 12 | Active | inhibition [29]: inactive |
